Source: PMC7893792 (ACS Omega, 2021)
Values belong to the molecule of their own block, whether it stands above or below them.

How the values were obtained:
rOat1 = biological target: T1, rOat1 (Rattus norvegicus, UniProt O35956); test: 6-CF uptake by rOat1-expressing HEK293 cells; type: cell-based
T1 sequence (O35956 1-551): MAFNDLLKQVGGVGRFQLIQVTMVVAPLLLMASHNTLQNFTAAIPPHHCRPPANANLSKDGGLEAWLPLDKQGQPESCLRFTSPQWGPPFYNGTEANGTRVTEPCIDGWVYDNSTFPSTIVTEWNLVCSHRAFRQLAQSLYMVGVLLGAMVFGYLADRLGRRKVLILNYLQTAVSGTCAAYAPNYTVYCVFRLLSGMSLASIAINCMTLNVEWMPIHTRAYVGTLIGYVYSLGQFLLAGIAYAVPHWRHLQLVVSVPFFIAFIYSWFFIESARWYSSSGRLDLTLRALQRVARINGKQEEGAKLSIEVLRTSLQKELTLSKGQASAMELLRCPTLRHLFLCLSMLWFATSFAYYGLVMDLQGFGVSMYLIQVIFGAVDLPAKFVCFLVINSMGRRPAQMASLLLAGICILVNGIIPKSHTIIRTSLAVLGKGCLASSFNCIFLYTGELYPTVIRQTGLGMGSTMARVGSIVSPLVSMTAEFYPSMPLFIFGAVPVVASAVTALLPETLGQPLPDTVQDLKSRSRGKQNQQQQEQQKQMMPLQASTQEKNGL

hOAT1 [1] = biological target: T2, hOAT1 (Homo sapiens, UniProt Q4U2R8); test: 6-CF uptake by hOAT1-expressing HEK293 cells; type: cell-based
T2 sequence (Q4U2R8 1-563): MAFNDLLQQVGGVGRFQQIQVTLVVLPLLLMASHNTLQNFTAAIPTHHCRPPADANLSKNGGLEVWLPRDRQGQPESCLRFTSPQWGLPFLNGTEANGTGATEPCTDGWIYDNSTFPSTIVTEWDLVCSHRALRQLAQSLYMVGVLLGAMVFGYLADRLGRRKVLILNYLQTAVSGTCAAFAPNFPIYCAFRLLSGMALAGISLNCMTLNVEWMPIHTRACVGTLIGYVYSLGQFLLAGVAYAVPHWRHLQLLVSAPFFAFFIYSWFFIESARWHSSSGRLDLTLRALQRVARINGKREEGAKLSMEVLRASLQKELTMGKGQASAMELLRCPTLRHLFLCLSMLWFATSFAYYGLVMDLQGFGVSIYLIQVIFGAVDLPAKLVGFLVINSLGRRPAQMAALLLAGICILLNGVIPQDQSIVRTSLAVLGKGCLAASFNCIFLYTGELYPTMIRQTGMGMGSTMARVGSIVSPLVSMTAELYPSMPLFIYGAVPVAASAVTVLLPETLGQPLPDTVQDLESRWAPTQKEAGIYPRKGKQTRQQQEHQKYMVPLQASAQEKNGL

hOAT1 [2] = biological target: T2, hOAT1; conditions: cited from earlier work
mouse Oat3 = conditions: cited from earlier work
rOat3 = biological target: T3, rOat3 (Rattus norvegicus, UniProt Q9R1U7); test: 6-CF uptake by rOat3-expressing HEK293 cells; type: cell-based; conditions: for inhibition at 100 µM: HEK293, pH 7.4, read-out: Inhibition of rOat3-mediated 6-CF uptake
T3 sequence (Q9R1U7 1-536): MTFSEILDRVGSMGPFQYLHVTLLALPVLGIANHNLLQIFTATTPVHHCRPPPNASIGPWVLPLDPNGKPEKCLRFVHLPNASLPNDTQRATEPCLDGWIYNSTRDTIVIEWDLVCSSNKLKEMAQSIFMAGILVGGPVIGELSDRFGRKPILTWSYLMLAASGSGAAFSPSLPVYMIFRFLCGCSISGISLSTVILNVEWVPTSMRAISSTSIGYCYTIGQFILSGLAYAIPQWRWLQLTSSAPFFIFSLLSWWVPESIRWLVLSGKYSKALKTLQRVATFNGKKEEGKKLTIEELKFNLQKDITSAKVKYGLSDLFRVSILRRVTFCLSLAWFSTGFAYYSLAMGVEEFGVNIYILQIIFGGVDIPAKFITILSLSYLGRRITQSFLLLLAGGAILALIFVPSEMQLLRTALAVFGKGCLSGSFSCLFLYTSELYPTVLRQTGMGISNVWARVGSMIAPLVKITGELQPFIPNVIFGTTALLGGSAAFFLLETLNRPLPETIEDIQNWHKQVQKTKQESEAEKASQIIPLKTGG

hOAT3 [3] = biological target: T4, hOAT3 (Homo sapiens, UniProt Q8TCC7); test: 6-CF uptake by hOAT3-expressing HEK293 cells; type: cell-based; conditions: for inhibition at 100 µM: HEK293, pH 7.4, read-out: Inhibition of hOAT3-mediated 6-CF uptake
T4 sequence (Q8TCC7 1-542): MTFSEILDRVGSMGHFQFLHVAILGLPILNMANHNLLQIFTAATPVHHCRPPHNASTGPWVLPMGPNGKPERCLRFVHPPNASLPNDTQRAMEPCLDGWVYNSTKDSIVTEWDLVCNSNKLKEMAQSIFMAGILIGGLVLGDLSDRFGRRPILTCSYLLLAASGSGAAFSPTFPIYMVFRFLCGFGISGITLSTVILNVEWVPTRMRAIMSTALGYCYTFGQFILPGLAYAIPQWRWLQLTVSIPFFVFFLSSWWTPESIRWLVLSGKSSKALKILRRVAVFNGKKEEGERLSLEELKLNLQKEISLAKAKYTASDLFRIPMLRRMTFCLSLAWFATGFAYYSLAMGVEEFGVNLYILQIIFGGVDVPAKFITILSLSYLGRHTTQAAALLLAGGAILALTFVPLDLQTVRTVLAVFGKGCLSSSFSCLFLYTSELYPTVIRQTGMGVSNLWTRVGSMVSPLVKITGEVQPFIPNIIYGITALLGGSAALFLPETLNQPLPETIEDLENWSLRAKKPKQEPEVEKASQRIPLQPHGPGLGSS
Outline: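 After 10 min preincubation at 37 °C in Waymouth buffer pH 7.4, cells took up 1 μM 6-CF with test compound for 2 min, then ice-cold PBS wash, 1% SDS lysis, fluorescence. Vector uptake subtracted. Inhibition type: 6-CF 1–100 μM ± 0.1 mM test compound, Eadie–Hofstee plot; mean ± SE, n = 3–4.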

renal Oats = test: Plasma concentration and urinary excretion of 6-CF in rats; type: in vivo; conditions: rat; for Decrease of the renal clearance (CLr) of 6-CF: vs control, probenecid 100 mg/kg, EGCG 60 mg/kg, 2% D-malate
Outline: (§1)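 Male Wistar/ST rats (7 weeks) were anesthetized with ethyl carbamate/α-chloralose, with femoral artery, vein and bladder catheters. 5% mannitol iv bolus 2.5 mL/kg, then 0.03 mL/min infusion. After 20 min, 6-CF 1 mg/kg iv bolus ± test compound 60 mg/kg, saline vehicle. Plasma sampled 1–60 min, urine 0–60 min; fluorescence read-out. AUC0–60 by trapezoidal rule; CLr = 60-min urinary amount/AUC0–60; mean ± SD, 6–8 rats.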

Renal parameters = type: in vivo; conditions: rat; for BUN / Ccr: iv probenecid 100 mg/kg, EGCG 60 mg/kg or 2% D-malate; for Change in blood urea nitrogen (BUN) / Change in creatinine clearance (Ccr): vs control, Dunnett's test
Outline: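 Anesthetized, catheterized male Wistar/ST rats on iv 5% mannitol (2.5 mL/kg bolus, 0.03 mL/min infusion; ± 2% D-malate) received 6-CF 1 mg/kg iv alone or with reference inhibitor 100 mg/kg or test compound 60 mg/kg. BUN measured with a colorimetric urea kit; plasma and urine creatinine by kit. Ccr = urinary creatinine excretion rate ÷ plasma creatinine. One-way ANOVA, Dunnett's test vs control.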

hOAT3 [4] = biological target: T4, hOAT3; conditions: cited from earlier work
hOAT1 [5] = biological target: T2, hOAT1; conditions: cited from earlier work; remark: listed apart in the source
[6] = Plasma concentration and urinary excretion of 6-CF in rats; type: in vivo; conditions: male, Wistar/ST, rat, iv, 1 mg/kg
Outline: as §1

[7] = substrate: O=C(O)c1ccc(C(=O)O)c(-c2c3ccc(=O)cc-3oc3cc(O)ccc23)c1; test: 6-CF uptake by rOat1-expressing HEK293 cells; type: cell-based, rat; conditions: other: HEK293-rOat1, 2 min, 37 °C, pH 7.4, 1-100 μM 6-CF
[8] = EGCG 60 mg/kg iv with 6-CF 1 mg/kg
[9] = compound 100 μM, 6-CF 1 μM, 2 min, 37 °C, pH 7.4

Inhibitory effect, OAT1 compared with OAT3 (rat) (rOat1; 100 μM, rOat1 vs rOat3 plot): higher for OAT1 than those for OAT3
Inhibitory effect, OAT1 compared with OAT3 (human) (hOAT1 [1]; 100 μM, hOAT1 vs hOAT3 plot): higher for OAT1 than those for OAT3
Molecule: Nc1ncnc2c1ncn2CCOCP(=O)(O)O [adefovir]

Molecule: Oc1cc(O)c2c(c1)O[C@H](c1ccc(O)c(O)c1)[C@H](O)C2 [epicatechin]
Interaction with hOAT1 (hOAT1 [2]): did not interact
Inhibition of mouse Oat3 (mouse Oat3): inhibit

inhibition at 100 µM (rOat3): > 80%
inhibition at 100 µM (hOAT3 [3]): > 80%
Molecule: CCCCC[C@H](O)/C=C/[C@H]1[C@H](O)CC(=O)[C@@H]1C/C=C\CCCC(=O)O [prostaglandin E2]

BUN (Renal parameters): 11.9 ± 1.3 mg/dL
Ccr (Renal parameters): 2.58 ± 0.82 mL/min/kg
Change in blood urea nitrogen (BUN) (Renal parameters): no significant change
Change in creatinine clearance (Ccr) (Renal parameters): no significant change
Type of inhibition (rOat1; rOat1, Eadie-Hofstee plot): competitive inhibition
Type of inhibition (rOat3; rOat3, Eadie-Hofstee plot): competitive inhibition
Type of inhibition (hOAT1 [1]; hOAT1, Eadie-Hofstee plot): mixed-type inhibition
Type of inhibition (hOAT3 [3]; hOAT3, Eadie-Hofstee plot): competitive inhibition
Molecule: O=C(O[C@@H]1Cc2c(O)cc(O)cc2O[C@@H]1c1cc(O)c(O)c(O)c1)c1cc(O)c(O)c(O)c1 [EGCG, (−)-epigallocatechin-3-gallate]
Increase of 6-CF AUC0–60 (renal Oats; [8]): ~2.2 fold
Increase of the plasma concentration of 6-CF at 60 min (renal Oats; [8]): ~8 fold
Decrease of the renal clearance (CLr) of 6-CF (renal Oats): ~2.6 fold

Inhibition of rOat1-mediated 6-CF uptake (rOat1; [9]): no effects
Inhibition of rOat3-mediated 6-CF uptake (rOat3; [9]): no effects
Inhibition of hOAT1-mediated 6-CF uptake (hOAT1 [1]; [9]): no effects
Inhibition of hOAT3-mediated 6-CF uptake (hOAT3 [3]; [9]): no effects
Molecule: CC[N+](CC)(CC)CC [TEA, tetraethylammonium]

BUN (Renal parameters): 12.6 ± 0.7 mg/dL
Ccr (Renal parameters): 2.51 ± 0.78 mL/min/kg
Change in blood urea nitrogen (BUN) (Renal parameters): no significant change
Change in creatinine clearance (Ccr) (Renal parameters): no significant change
inhibition at 100 µM (rOat3): > 80%
inhibition at 100 µM (hOAT3 [3]): > 80%
Molecule: CCCN(CCC)S(=O)(=O)c1ccc(C(=O)O)cc1 [probenecid]
Decrease of the renal clearance (CLr) of 6-CF (renal Oats): ~6 fold

Molecule: O.Oc1cc(O)c2c(c1)O[C@H](c1ccc(O)c(O)c1)[C@@H](O)C2 [catechin]
Interaction with hOAT1 (hOAT1 [2]): did not interact

Molecule: O=C(O[C@@H]1Cc2c(O)cc(O)cc2O[C@@H]1c1ccc(O)c(O)c1)c1cc(O)c(O)c(O)c1 [epicatechin gallate]
Inhibition of mouse Oat3 (mouse Oat3): inhibit

Molecule: O=C(O)C[C@@H](O)C(=O)O [D-malate]
Decrease of the renal clearance (CLr) of 6-CF (renal Oats): ~4 fold
BUN (Renal parameters): 11.4 ± 1.1 mg/dL
Ccr (Renal parameters): 2.92 ± 0.66 mL/min/kg
Change in blood urea nitrogen (BUN) (Renal parameters): no significant change
Change in creatinine clearance (Ccr) (Renal parameters): no significant change

CL renal ([6]; plasma and urine): 18.3 ± 6.8 mL/min/kg
AUC(0-t) ([6]; plasma): 573 ng·h/mL
Vmax of 6-CF uptake (rOat1; HEK293-rOat1, 2 min, 37 °C, pH 7.4): 131 ± 3 pmol/mg/2 min
Vmax of 6-CF uptake (rOat3; HEK293-rOat3, 2 min, 37 °C, pH 7.4): 35.3 ± 1.3 pmol/mg/2 min
Molecule: O=C(O)c1ccc(C(=O)O)c(-c2c3ccc(=O)cc-3oc3cc(O)ccc23)c1 [6-CF, 6-carboxyfluorescein]
Vmax of 6-CF transport (hOAT3 [4]): 70.0 ± 3.2 pmol/mg/2 min
Km (hOAT3 [4]; read-out: Km of 6-CF transport): 38.4 ± 4.2 µM
Vmax of 6-CF transport (hOAT1 [5]): 125.1 ± 1.6 pmol/mg/2 min
Km (hOAT1 [5]; read-out: Km of 6-CF transport): 6.94 ± 0.33 µM

B1: rOat1 (Rattus norvegicus) (protein)
chain: T1 sequence (O35956 1-551)
Km [7]: 6.68 ± 0.62 µM
